Data from ChEMBL document CHEMBL1135786, “Anti-AIDS agents 49. Synthesis, anti-HIV, and anti-fusion activities of IC9564 analogues based on betulinic acid” (J Med Chem, 2002).

Assays:
Type in all cases: functional, organism-based
[1] = test system: Human immunodeficiency virus 1; experiment: Anti HIV-1 activity against the virus NL4-3 using MAGI assay; details: Human immunodeficiency virus 1, MAGI
Method in brief: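 HeLa-CD4/CCR5/β-gal indicator cells seeded at 10 000/well, grown 1 day in DMEM with G418 (500 µg/mL) and hygromycin (250 µg/mL). Infected with virus dilutions in presence of graded compound concentrations, 2 days at 37 °C. Fixed (1% formaldehyde, 0.2% glutaraldehyde), X-gal stained (0.4 mg/mL). Blue (Tat-expressing) cells counted; EC50 = concentration halving infected-cell number.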

[2] = test system: Human immunodeficiency virus 1; experiment: Anti HIV-1 activity against the virus NL4-3 using fusion assay
Method in brief: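 COS cells (10⁶) electroporated (950 µF, […]) with 2 µg vector expressing HIV-1 NL4-3 envelope, cultured 1 day. Then 10⁴ transfected cells mixed with 7 × 10⁴ MOLT-4 cells. Graded compound concentrations added, 24 h at 37 °C. Multinucleated syncytia counted microscopically over entire well; EC50 from syncytium inhibition.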

[3] = test system: Human immunodeficiency virus 1; experiment: Anti HIV-1 activity against infected H9 lymphocyte cells; details: Human immunodeficiency virus 1, H9
Method in brief: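 HIV-1 acutely infected H9 lymphocytes cultured with the test agent; EC50 (µM) reported.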

With C=C(C)[C@@H]1CC[C@]2(C(=O)NCCCCCCCC(=O)OC)CC[C@]3(C)[C@H](CC[C@@H]4[C@@]5(C)CC[C@H](OC(C)=O)C(C)(C)[C@@H]5CC[C@]43C)[C@@H]12 the EC50 [1] was 29.1 µM and the EC50 [2] was greater than 31 µM.

For C=C(C)[C@@H]1CC[C@]2(C(=O)NCCCCCCCC(=O)N[C@@H](CC(C)C)[C@H](O)CC(=O)O)CC[C@]3(C)[C@H](CC[C@@H]4[C@@]5(C)CC[C@H](O)C(C)(C)[C@@H]5CC[C@]43C)[C@@H]12, the EC50 [1] was 0.4 µM and the EC50 [2] was 0.66 µM.

In the case of C=C(C)[C@@H]1CC[C@]2(C(=O)NCCCCCCCCCCC(=O)N[C@@H](CC(C)C)C(=O)O)CC[C@]3(C)[C@H](CC[C@@H]4[C@@]5(C)CC[C@H](O)C(C)(C)[C@@H]5CC[C@]43C)[C@@H]12, the EC50 [1] is reported as 0.46 µM and the EC50 [2] is reported as 0.33 µM.

With CC(=O)O[C@H]1CC[C@]2(C)[C@H]3CC[C@@H]4[C@H]5[C@H](C(C)C)CC[C@]5(C(=O)NCCCCCCCC(=O)N[C@@H](CC(C)C)[C@H](O)CC(=O)OCc5ccccc5)CC[C@@]4(C)[C@]3(C)CC[C@H]2C1(C)C the EC50 [1] was greater than 28 µM and the EC50 [2] was greater than 22 µM.

C=C(C)[C@@H]1CC[C@]2(C(=O)NCCCCCCCCCCC(=O)O)CC[C@]3(C)[C@H](CC[C@@H]4[C@@]5(C)CC[C@H](O)C(C)(C)[C@@H]5CC[C@]43C)[C@@H]12 gave an EC50 [1] of 0.7 µM and an EC50 [2] of 0.31 µM.

With C=C(C)[C@@H]1CC[C@]2(C(=O)N[C@@H](CC(C)C)C(=O)O)CC[C@]3(C)[C@H](CC[C@@H]4[C@@]5(C)CC[C@H](O)C(C)(C)[C@@H]5CC[C@]43C)[C@@H]12 the EC50 [3] was 3.22 µM and the EC50 [2] was 5.48 µM.

In the case of C=C(C)[C@@H]1CC[C@]2(C(=O)NCCC(=O)O)CC[C@]3(C)[C@H](CC[C@@H]4[C@@]5(C)CC[C@H](O)C(C)(C)[C@@H]5CC[C@]43C)[C@@H]12, the EC50 [1] is reported as greater than 47 µM and the EC50 [2] is reported as greater than 38 µM.

Compound C=C(C)[C@@H]1CC[C@]2(C(=O)NCCC(=O)OC)CC[C@]3(C)[C@H](CC[C@@H]4[C@@]5(C)CC[C@H](OC(C)=O)C(C)(C)[C@@H]5CC[C@]43C)[C@@H]12 has an EC50 [1] of 26.7 µM and an EC50 [2] of 21.4 µM.

C=C(C)[C@@H]1CC[C@]2(C(=O)NCCCCCCCCCCC(=O)N[C@@H](CC(C)C)C(=O)OC)CC[C@]3(C)[C@H](CC[C@@H]4[C@@]5(C)CC[C@H](O)C(C)(C)[C@@H]5CC[C@]43C)[C@@H]12 gave an EC50 [1] greater than 32 µM and an EC50 [2] greater than 26 µM.

Work on C=C(C)[C@@H]1CC[C@]2(C(=O)NCCC(=O)N[C@@H](CC(C)C)C(=O)OC)CC[C@]3(C)[C@H](CC[C@@H]4[C@@]5(C)CC[C@H](O)C(C)(C)[C@@H]5CC[C@]43C)[C@@H]12 yielded an EC50 [1] greater than 38 µM and an EC50 [2] of 7.63 µM.

C=C(C)[C@@H]1CC[C@]2(C(=O)NCCCCCCCCCCC(=O)OC)CC[C@]3(C)[C@H](CC[C@@H]4[C@@]5(C)CC[C@H](OC(C)=O)C(C)(C)[C@@H]5CC[C@]43C)[C@@H]12 showed an EC50 [1] of 10.2 µM and an EC50 [2] greater than 29 µM.

C=C(C)[C@@H]1CC[C@]2(C(=O)NCCC(=O)N[C@@H](CC(C)C)C(=O)O)CC[C@]3(C)[C@H](CC[C@@H]4[C@@]5(C)CC[C@H](O)C(C)(C)[C@@H]5CC[C@]43C)[C@@H]12 gave an EC50 [1] greater than 39 µM and an EC50 [2] greater than 31 µM.

C=C(C)[C@@H]1CC[C@]2(C(=O)NCCCCCCCC(=O)N[C@@H](CC(C)C)C(=O)O)CC[C@]3(C)[C@H](CC[C@@H]4[C@@]5(C)CC[C@H](O)C(C)(C)[C@@H]5CC[C@]43C)[C@@H]12 showed an EC50 [1] of 1.38 µM and an EC50 [2] of 1.1 µM.

C=C(C)[C@@H]1CC[C@]2(C(=O)NCCCCCCCC(=O)N[C@@H](CC(C)C)C(=O)OC)CC[C@]3(C)[C@H](CC[C@@H]4[C@@]5(C)CC[C@H](O)C(C)(C)[C@@H]5CC[C@]43C)[C@@H]12 was tested, and the EC50 [1] was 0.52 µM and the EC50 [2] was 0.86 µM.

C=C(C)[C@@H]1CC[C@]2(C(=O)N[C@@H](CC(C)C)C(=O)OC)CC[C@]3(C)[C@H](CC[C@@H]4[C@@]5(C)CC[C@H](OC(C)=O)C(C)(C)[C@@H]5CC[C@]43C)[C@@H]12 gave an EC50 [1] greater than 40 µM and an EC50 [2] greater than 32 µM.

With CC(C)C[C@H](NC(=O)CCCCCCCNC(=O)[C@]12CC[C@@H](C(C)C)[C@@H]1[C@H]1CC[C@@H]3[C@@]4(C)CC[C@H](O)C(C)(C)[C@@H]4CC[C@@]3(C)[C@]1(C)CC2)[C@H](O)CC(=O)O the EC50 [1] was 0.33 µM and the EC50 [2] was 0.4 µM.

In the case of Cc1cn([C@H]2C[C@H](N=[N+]=[N-])[C@@H](CO)O2)c(=O)[nH]c1=O [ZIDOVUDINE], the EC50 [1] is reported as 0.075 µM and the EC50 [2] is reported as greater than 75 µM.
